ChEMBL document CHEMBL1687916, “Non-nucleoside inhibitors of human adenosine kinase: synthesis, molecular modeling, and biological studies” (J Med Chem, 2011)
pIC50: −log10 of the molar value.

Key:
Adenosine kinase = Adenosine kinase (Homo sapiens, UniProt P55263); assay: Inhibition of human adenosine kinase; conditions: for pIC50: read-out: IC50
[1] = biological target: T1, Adenosine deaminase (Bos taurus) (UniProt P56658); assay: Inhibition of bovine ADA at 100 uM by spectrophotometric analysis
T1 sequence (whole entry): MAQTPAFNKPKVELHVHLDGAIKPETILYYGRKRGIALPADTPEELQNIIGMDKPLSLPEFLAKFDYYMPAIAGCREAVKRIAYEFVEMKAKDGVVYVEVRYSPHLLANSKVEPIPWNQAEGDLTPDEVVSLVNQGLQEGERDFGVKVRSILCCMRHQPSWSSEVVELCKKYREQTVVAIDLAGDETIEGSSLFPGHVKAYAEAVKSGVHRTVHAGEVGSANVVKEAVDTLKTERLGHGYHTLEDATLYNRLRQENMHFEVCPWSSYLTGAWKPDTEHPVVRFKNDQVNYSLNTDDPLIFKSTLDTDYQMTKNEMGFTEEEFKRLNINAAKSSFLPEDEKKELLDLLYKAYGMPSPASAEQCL
In short: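 Adenosine deaminase assayed at 30 C with 50 μM Ado, 50 mM potassium phosphate pH 7.2 and 0.3 nM enzyme. Deamination was followed as A262 change over 2 min. Compound tested at 100 μM, with DMSO at most 4% final and a substrate-free blank. Percent inhibition from two determinations in triplicate.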

NIH3T3 = assay: Cytotoxicity against mouse 3T3 cells by phenyltetrazolium bromide assay; type: functional, cell-based
In short: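 Murine 3T3 fibroblasts; proliferation measured by MTT assay, with IC50 reported. Each value is the mean of three determinations; Student's t test, p < 0.05.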

Chain of Adenosine kinase (P55263 whole entry): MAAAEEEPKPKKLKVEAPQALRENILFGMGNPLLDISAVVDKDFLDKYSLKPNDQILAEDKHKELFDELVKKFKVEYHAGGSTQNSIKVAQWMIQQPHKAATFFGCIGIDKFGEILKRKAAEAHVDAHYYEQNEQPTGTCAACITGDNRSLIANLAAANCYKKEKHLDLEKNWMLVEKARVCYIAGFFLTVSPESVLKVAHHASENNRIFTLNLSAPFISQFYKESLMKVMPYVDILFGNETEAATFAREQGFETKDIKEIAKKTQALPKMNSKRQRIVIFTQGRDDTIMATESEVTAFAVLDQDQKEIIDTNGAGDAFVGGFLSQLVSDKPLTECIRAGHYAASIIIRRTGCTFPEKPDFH

SMILES	pIC50 (Adenosine kinase)	further results
CC(=O)OC1=C(c2ccccc2)Oc2ccccc2-n2cccc21		IC50 (Adenosine kinase): Not Active
CC(=O)OC1=C(c2ccccc2)Sc2ccccc2-n2cccc21		IC50 (Adenosine kinase): Not Active
CCC1(c2cccc(C)c2)Oc2ccccc2-n2cccc2C1=O (racemic)	3.82	
CCC1(c2ccc(CSc3ccc(I)cc3)cc2)Sc2ccccc2-n2cccc2C1=O (racemic)	5.66	
CN(C)c1ccc2n1-c1ccccc1SC(c1ccccc1)C2=O (racemic)	< 3.00	
CCC1(c2ccc(CSc3ccc([N+](=O)[O-])cc3)cc2)Oc2ccccc2-n2cccc2C1=O (racemic)	5.21	
CCC1(c2ccc(CSc3ccc(C#C[Si](C)(C)C)cc3)cc2)Oc2ccccc2-n2cccc2C1=O (racemic)	5.00	
CCC1(c2ccc(CSc3c(C)cccc3Cl)cc2)Oc2ccccc2-n2cccc2C1=O (racemic)	5.52	
CCC1(c2ccc(CSc3c(Cl)cccc3Cl)cc2)Oc2ccccc2-n2cccc2C1=O (racemic)	4.70	
CCC1(c2ccc(CSc3cccc(Cl)c3Cl)cc2)Oc2ccccc2-n2cccc2C1=O (racemic)	5.52	
CCC1(c2ccc(CSc3cc(Cl)ccc3Cl)cc2)Oc2ccccc2-n2cccc2C1=O (racemic)	4.85	
CCC1(c2ccc(CSc3ccc(Cl)cc3Cl)cc2)Oc2ccccc2-n2cccc2C1=O (racemic)	4.65	
CCC1(c2ccc(CSc3ccc(F)cc3Cl)cc2)Oc2ccccc2-n2cccc2C1=O (racemic)	5.60	
CCC1(c2ccc(CSc3cc(OC)ccc3OC)cc2)Oc2ccccc2-n2cccc2C1=O (racemic)	4.46	
CCC1(c2ccc(CSc3ccc(I)cc3Cl)cc2)Oc2ccccc2-n2cccc2C1=O (racemic)	5.70	
CCC1(c2ccc(CSc3c(F)c(F)cc(F)c3F)cc2)Oc2ccccc2-n2cccc2C1=O (racemic)	5.10	

SMILES	pIC50 (Adenosine kinase)	further results
CCC1(c2ccc(CSc3ccccn3)cc2)Oc2ccccc2-n2cccc2C1=O (racemic)	5.35	
CCC1(c2ccc(CSc3ncc[nH]3)cc2)Oc2ccccc2-n2cccc2C1=O (racemic)	5.46	
CCC1(c2ccc(CSc3cnccn3)cc2)Oc2ccccc2-n2cccc2C1=O (racemic)	5.15	
CCC1(c2ccc(CSc3ncccn3)cc2)Oc2ccccc2-n2cccc2C1=O (racemic)	5.15	
CCC1(c2ccc(COc3ccc(I)cc3Cl)cc2)Oc2ccccc2-n2cccc2C1=O (racemic)	5.92	
CCC1(c2ccc(COc3cccc(CCO)c3)cc2)Oc2ccccc2-n2cccc2C1=O (racemic)	5.10	
CCN(CC)CCc1cccc(OCc2ccc(C3(CC)Oc4ccccc4-n4cccc4C3=O)cc2)c1 (racemic)	3.70	
CCC1(c2ccc(COc3cccc(CCN4CCCC4)c3)cc2)Oc2ccccc2-n2cccc2C1=O (racemic)	3.82	
O=C1c2cccn2-c2ccccc2OC1c1ccc(CSc2ccccc2)cc1 (racemic)	5.40	
O=C1c2cccn2-c2ccccc2OC1c1ccc(CSc2ccccc2Cl)cc1 (racemic)	5.36	
CCC1(c2ccc(CSc3ccccc3Cl)cc2)Sc2ccccc2-n2cccc2C1=O (racemic)	5.30	
CCC1(c2ccc(CSc3ccc(C#C[Si](C)(C)C)cc3)cc2)Sc2ccccc2-n2cccc2C1=O (racemic)	5.70	
O=C1c2cccn2-c2ccccc2SC1c1ccccc1 (racemic)	3.89	
O=C1c2cccn2-c2ccccc2OC1c1ccccc1 (racemic)	4.00	
CCC1(c2ccccc2)Oc2ccccc2-n2cccc2C1=O (racemic)	4.07	
CCC1(c2ccc(C)cc2)Oc2ccccc2-n2cccc2C1=O (racemic)	4.10	

Second part, led by results:

pIC50 (Adenosine kinase)	SMILES	further results
4.90	CCC1(c2ccc(CSc3cccc(OC)c3)cc2)Oc2ccccc2-n2cccc2C1=O (racemic)	
5.35	CCC1(c2ccc(CSc3ccccc3F)cc2)Oc2ccccc2-n2cccc2C1=O (racemic)	
6.00	CCC1(c2ccc(CSc3ccccc3Cl)cc2)Oc2ccccc2-n2cccc2C1=O (racemic)	inhibition [1]: 6.5%; pIC50 (NIH3T3): 4.01
4.67	CCC1(c2ccc(CSc3cccc(C)c3)cc2)Oc2ccccc2-n2cccc2C1=O (racemic)	
5.40	CCC1(c2ccc(CSc3cccc(F)c3)cc2)Oc2ccccc2-n2cccc2C1=O (racemic)	
5.46	CCC1(c2ccc(CSc3cccc(Cl)c3)cc2)Oc2ccccc2-n2cccc2C1=O (racemic)	
5.60	CCC1(c2ccc(CSc3cccc(C(F)(F)F)c3)cc2)Oc2ccccc2-n2cccc2C1=O (racemic)	inhibition [1]: 2.7%; pIC50 (NIH3T3): 4.35
5.49	CCC1(c2ccc(CSc3cccc(OC(F)(F)F)c3)cc2)Oc2ccccc2-n2cccc2C1=O (racemic)	
6.00	CCC1(c2ccc(CSc3ccc(F)cc3)cc2)Oc2ccccc2-n2cccc2C1=O (racemic)	inhibition [1]: 13%
5.70	CCC1(c2ccc(CSc3ccc(Br)cc3)cc2)Oc2ccccc2-n2cccc2C1=O (racemic)	pIC50 (NIH3T3): 4.32
5.60	CCC1(c2ccc(CSc3ccc(I)cc3)cc2)Oc2ccccc2-n2cccc2C1=O (racemic)	pIC50 (NIH3T3): 4.36
5.17	CCC1(c2ccc(CSc3ccc(OC(F)(F)F)cc3)cc2)Oc2ccccc2-n2cccc2C1=O (racemic)	
4.85	CCC1(c2ccc(CSc3ccc(OC)cc3)cc2)Oc2ccccc2-n2cccc2C1=O (racemic)	
4.82	C#Cc1ccc(SCc2ccc(C3(CC)Oc4ccccc4-n4cccc4C3=O)cc2)cc1 (racemic)	inhibition [1]: 16%
5.00	CCC1(c2ccc(CSc3ccc(Cl)c(Cl)c3)cc2)Oc2ccccc2-n2cccc2C1=O (racemic)	
5.00	CCC1(c2ccc(CSc3ccc(F)cc3F)cc2)Oc2ccccc2-n2cccc2C1=O (racemic)	
4.96	CCC1(c2ccc(CSc3ccc(F)c(Cl)c3)cc2)Oc2ccccc2-n2cccc2C1=O (racemic)	
5.05	O=C1c2cccn2-c2ccccc2OC1c1ccc(CSc2cccc(C(F)(F)F)c2)cc1 (racemic)	
5.12	CCC1(c2ccc(CSc3c(Cl)cccc3Cl)cc2)Oc2ccccc2-n2cccc2C1=O (single isomer, unassigned; (+))	
4.40	CCC1(c2ccc(CSc3c(Cl)cccc3Cl)cc2)Oc2ccccc2-n2cccc2C1=O (single isomer, unassigned; (-))	
